Assay results reported in ChEMBL document CHEMBL1126202, “Dual-action penems and carbapenems” (J Med Chem, 1992).

How the values were obtained:
[1] = test system: Pseudomonas aeruginosa; assay: In vitro antibacterial activity against Pseudomonas aeruginosa 8780; assay type: functional
Procedure, shortened: (§1)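 MIC was determined by agar dilution on Mueller-Hinton agar. Serial 2-fold aqueous dilutions were diluted 10-fold in agar to give final concentrations of 128 to 0.0156 μg/mL. Plates were inoculated by Steers replicator with overnight broth cultures diluted 100-fold.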

[2] = test system: Pseudomonas aeruginosa; assay: In vitro antibacterial activity against Pseudomonas aeruginosa 18SH (constitutive beta-lactamase producer); assay type: functional; procedure, shortened: as §1
[3] = test system: Streptococcus pyogenes; assay: In vitro antibacterial activity against Streptococcus pyogenes 4; assay type: functional
Procedure, shortened: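 Streptococcal MICs were determined by agar dilution on brain heart infusion agar supplemented with 20 units/mL bovine liver catalase. Final concentrations were 128 to 0.0156 μg/mL from 2-fold dilutions. Inocula were overnight broth cultures diluted 100-fold, applied by Steers replicator.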

[4] = test system: Escherichia coli; assay: In vitro antibacterial activity against Escherichia coli 257; assay type: functional
[5] = test system: Serratia marcescens; assay: In vitro antibacterial activity against serratia marcescens SM (constitutive beta-lactamase producer); assay type: functional; procedure, shortened: as §1
[6] = test system: Escherichia coli; assay: Concentration inhibiting [14C]- Penicillin G binding to Escherichia coli UB1005 PBP4 (penicillin binding protein) 49 kDa; assay type: functional
Procedure, shortened: (§2)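 Solubilized membranes from sonicated E. coli UB1005 were used as the PBP source. Inhibition of [14C]penicillin G binding to the PBPs was measured.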

[7] = test system: Clostridioides difficile; assay: In vitro antibacterial activity against Clostridium difficile 651; assay type: functional
[8] = biological target: T1, Peptidoglycan D,D-transpeptidase MrdA (Escherichia coli K-12) (UniProt P0AD65); assay: Concentration inhibiting [14C]- Penicillin G binding to Escherichia coli UB1005 PBP2 (penicillin binding protein) 66 kDa; procedure, shortened: as §2
T1 sequence (whole entry): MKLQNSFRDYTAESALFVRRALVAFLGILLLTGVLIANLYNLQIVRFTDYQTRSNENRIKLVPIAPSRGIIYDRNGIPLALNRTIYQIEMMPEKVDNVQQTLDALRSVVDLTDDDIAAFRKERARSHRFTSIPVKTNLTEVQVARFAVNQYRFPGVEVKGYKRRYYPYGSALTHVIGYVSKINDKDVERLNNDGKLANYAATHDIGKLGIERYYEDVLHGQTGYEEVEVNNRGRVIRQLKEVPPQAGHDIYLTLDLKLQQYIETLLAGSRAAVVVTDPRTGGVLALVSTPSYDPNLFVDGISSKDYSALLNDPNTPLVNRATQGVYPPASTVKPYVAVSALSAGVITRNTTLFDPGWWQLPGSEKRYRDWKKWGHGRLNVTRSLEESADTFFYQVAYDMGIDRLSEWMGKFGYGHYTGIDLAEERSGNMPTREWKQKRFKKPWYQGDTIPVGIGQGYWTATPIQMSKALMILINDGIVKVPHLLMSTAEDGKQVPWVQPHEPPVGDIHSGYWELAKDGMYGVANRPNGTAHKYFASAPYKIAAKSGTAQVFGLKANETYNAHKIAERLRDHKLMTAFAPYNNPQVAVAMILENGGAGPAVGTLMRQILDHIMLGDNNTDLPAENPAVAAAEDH

[9] = test system: Staphylococcus aureus; assay: In vitro antibacterial activity against staphylococcus aureus smith; assay type: functional; procedure, shortened: as §1
[10] = biological target: Penicillin-binding protein 2 (Staphylococcus aureus) (UniProt Q53729); assay: Concentration inhibiting [14C]- Penicillin G binding to Staphylococcus aureus ATCC 29213 Penicillin binding protein 2, 80 kDa
[11] = test system: Clostridium perfringens; assay: In vitro antibacterial activity against Clostridium perfringens 13424; assay type: functional
Procedure, shortened: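 MIC by broth dilution in microtiter plates, run in an oxygen-free hydrogen–carbon dioxide atmosphere. Medium: Schaedler's broth with coenzyme I and hemin added.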

[12] = test system: Bacteroides fragilis; assay: In vitro antibacterial activity against bacteroides fragilis S2; assay type: functional
Procedure, shortened: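 Anaerobic MIC, run in microtiter plates in Schaedler's broth supplemented with coenzyme I and hemin. Incubated in an oxygen-free hydrogen–carbon dioxide atmosphere.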

[13] = test system: Proteus mirabilis; assay: In vitro antibacterial activity against Proteus mirabilis 90; assay type: functional
Procedure, shortened: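 Proteus MICs were determined by agar dilution on Mueller-Hinton agar containing 3% agar. Serial 2-fold dilutions gave final concentrations of 128 to 0.0156 μg/mL. Plates were replicator-inoculated with 100-fold-diluted overnight broth cultures.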

[14] = test system: Enterobacter cloacae; assay: In vitro antibacterial activity against enterobacter cloacae P99 (constitutive beta-lactamase producer); assay type: functional; procedure, shortened: as §1
[15] = test system: Klebsiella pneumoniae; assay: In vitro antibacterial activity against klebsiella pneumoniae A; assay type: functional
Procedure, shortened: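 Agar-dilution MIC on Mueller-Hinton agar. Serial 2-fold dilutions were made in water, giving final agar concentrations of 128 to 0.0156 μg/mL. Inoculum was an overnight broth culture diluted 100-fold, applied with a multipoint replicator.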

[16] = test system: Escherichia coli; assay: In vitro antibacterial activity against Escherichia coli UB1005 (nalidixic acid-resistant strain); assay type: functional; procedure, shortened: as §1
[17] = test system: Staphylococcus aureus; assay: In vitro antibacterial activity against Staphylococcus aureus 67(methicillin resistant); assay type: functional
Procedure, shortened: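 MIC by agar dilution on Mueller-Hinton agar. Compounds were serially 2-fold diluted in water, final 128 to 0.0156 μg/mL in agar. Inoculum: overnight broth culture diluted 100-fold, applied with a Steers replicator.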

[18] = biological target: T2, Penicillin-binding protein 1 (Staphylococcus aureus (strain COL)) (UniProt F4NA86); assay: Concentration inhibiting [14C]- Penicillin G binding to Staphylococcus aureus ATCC 29213 Penicillin binding protein 1, 87 kDa
T2 sequence (whole entry): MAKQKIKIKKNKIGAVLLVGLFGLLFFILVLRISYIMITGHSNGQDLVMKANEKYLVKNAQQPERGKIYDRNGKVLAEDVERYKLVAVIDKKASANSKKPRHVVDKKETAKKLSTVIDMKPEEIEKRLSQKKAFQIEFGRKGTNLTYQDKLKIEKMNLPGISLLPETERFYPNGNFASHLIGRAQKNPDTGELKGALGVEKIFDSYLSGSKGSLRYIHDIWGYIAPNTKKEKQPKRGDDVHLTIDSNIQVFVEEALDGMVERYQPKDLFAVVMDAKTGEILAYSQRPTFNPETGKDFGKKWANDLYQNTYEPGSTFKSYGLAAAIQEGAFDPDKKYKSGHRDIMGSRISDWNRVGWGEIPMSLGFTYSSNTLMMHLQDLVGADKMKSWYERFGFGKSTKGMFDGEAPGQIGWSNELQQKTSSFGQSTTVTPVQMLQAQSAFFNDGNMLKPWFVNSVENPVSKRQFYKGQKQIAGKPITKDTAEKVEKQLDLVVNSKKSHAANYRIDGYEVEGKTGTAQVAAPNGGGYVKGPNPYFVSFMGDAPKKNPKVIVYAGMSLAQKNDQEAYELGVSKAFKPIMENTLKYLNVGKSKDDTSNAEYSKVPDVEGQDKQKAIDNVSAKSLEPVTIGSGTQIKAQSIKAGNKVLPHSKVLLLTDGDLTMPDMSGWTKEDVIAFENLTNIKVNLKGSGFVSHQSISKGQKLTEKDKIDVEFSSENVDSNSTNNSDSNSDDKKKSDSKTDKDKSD

[19] = test system: Bacteroides thetaiotaomicron; assay: In vitro antibacterial activity against Bacteroides thetaiotaomicron 62B; assay type: functional
Procedure, shortened: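 Anaerobic MICs were determined in microtiter plates in Schaedler's broth supplemented with coenzyme I and hemin. Incubation was under an oxygen-free hydrogen-carbon dioxide atmosphere.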

[20] = test system: Clostridioides difficile; assay: In vitro antibacterial activity against Clostridium difficile 701; assay type: functional
[21] = test system: Escherichia coli; assay: In vitro antibacterial activity against Escherichia coli TEM-1 (constitutive beta-lactamase producer); assay type: functional; procedure, shortened: as §1

Row | SMILES | MIC [1] [µg/mL] | MIC [2] [µg/mL] | MIC [3] [µg/mL] | MIC [4] [µg/mL] | MIC [5] [µg/mL] | IC90 [6] [µg/mL] | MIC [7] [µg/mL] | IC90 [8] [µg/mL] | MIC [9] [µg/mL] | IC90 [10] [µg/mL] | MIC [11] [µg/mL] | MIC [12] [µg/mL] | MIC [13] [µg/mL] | MIC [14] [µg/mL] | MIC [15] [µg/mL] | MIC [16] [µg/mL] | MIC [17] [µg/mL] | MIC [19] [µg/mL] | MIC [20] [µg/mL] | MIC [21] [µg/mL] | other results
1 | C[C@@H](O)[C@H]1C(=O)N2C(C(=O)[O-])=C(COC(=O)N3CCN(c4cc5c(cc4F)c(=O)c(C(=O)O)cn5C4CC4)CC3)S[C@H]12.[Na+] | 2 | 1 | 0.0313 | 0.0625 | 0.25 | > 100 | 4 | 30 | 0.125 | 2 | 0.25 | 16 | 1 | 0.0625 | 0.25 | 4 | 4 | 16 | 8 | 0.0625 | IC90 [18]: 2 µg/mL
2 | C[C@@H](O)[C@H]1C(=O)N2C(C(=O)[O-])=C(CO)S[C@H]12.[Na+] | 64 | 8 | 0.125 | 4 | – | > 100 | – | 30 | 0.25 | – | 0.5 | – | 8 | – | – | – | > 64 | 0.125 | 2 | 4 | IC90 [18]: 30 µg/mL
3 | C[C@@H](O)[C@H]1C(=O)N2C(C(=O)[O-])=C(COC(=O)c3cn(CCF)c4c(F)c(N5CCN(C)CC5)c(F)cc4c3=O)S[C@H]12.[Na+] | 16 | – | < 0.0156 | 0.25 | 0.5 | > 100 | 0.5 | 10 | 0.125 | 0.5 | < 0.125 | < 0.125 | 1 | 0.5 | 0.5 | 2 | 1 | 4 | 1 | 0.5 | –
